The list is not random: actives were taken first. Their share in the collection is about 2.9%.
SIRT5 block = sirtuin-5 (human) deacylase inhibition | Q9NXA8 | Purified SirT5, succinyl-peptide AMC, trypsin-coupled fluorescence | inhibition, % at 15 µM | 330,000 compounds, 1.1% hits; in the data active = inhibition above about 15%; inconclusive = no clear call, values can overlap the other calls
Target sequence (Q9NXA8 whole entry, looked up): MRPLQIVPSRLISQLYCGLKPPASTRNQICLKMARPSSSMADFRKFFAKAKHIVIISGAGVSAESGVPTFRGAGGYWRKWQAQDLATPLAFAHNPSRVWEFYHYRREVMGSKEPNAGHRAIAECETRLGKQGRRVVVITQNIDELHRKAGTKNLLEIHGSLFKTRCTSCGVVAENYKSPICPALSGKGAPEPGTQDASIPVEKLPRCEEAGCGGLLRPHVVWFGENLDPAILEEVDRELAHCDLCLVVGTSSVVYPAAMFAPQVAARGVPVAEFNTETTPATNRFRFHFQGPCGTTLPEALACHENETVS
S100A4 MyoIIA = S100A4-myosin IIA interaction inhibition | P26447 | S100A4/TAMRA-MyoIIA peptide fluorescence polarization | inhibition, % at 10.7 µM | 360,000 compounds, 0.14% hits | AID 652163;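 active = mean inhibition of at least 70% across replicates, with every replicate also reaching that level; inconclusive = mean inhibition reaches 70% but some replicates fall short; inactive = mean inhibition below 70%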
Target sequence (P26447 whole entry, looked up): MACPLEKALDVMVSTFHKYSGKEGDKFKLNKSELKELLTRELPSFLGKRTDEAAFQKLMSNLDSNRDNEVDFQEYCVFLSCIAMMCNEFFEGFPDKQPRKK
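Test system: S100A4 monomer protein. Medium: HEPES buffer with Ca2+, pH 7.2. Reagent: fluorescent myosin IIA peptide, 5 nM. Compound dosing: single-point compound testing. Timing: 5 min between mix addition and reading. Benchmarks: DMSO neutral and TFP positive wells.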
PGC1a acetyl inh = PGC1a acetylation modulation, inhibitor mode; 350,000 compounds, 0.17% hits; inhibition, % at 15.6 µM; U2OS PGC1a acetylation, AlphaScreen anti-acetyl-lysine; with virally co-expressed GCN5 acetyltransferase; AID 651687;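 active = every replicate shows inhibition of at least 40%; inconclusive = mean inhibition at least 40% but some replicate below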;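 note: 0% = neutral control wells and 100% = positive control wells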
C2C12 statin = suppression of simvastatin myotoxicity | 330,000 compounds, 0.78% hits | rescue of ATP level, % at 7.49 µM | C2C12 myotubes + simvastatin, ATP luminescence, 48 h; scaled: DMSO 0, geranylgeraniol control 100 | AID 602340;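 active = mean ATP rescue above about 67%, or every replicate alone reaching that limit, limit read from the data, passing the limit was not always enough; inconclusive = no clear call, values can overlap the other calls; inactive = mean under the limit and some replicate under it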;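 note: myotubes were challenged with 10 µM simvastatin during compound exposure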
DENV2 CPE = protects cells from dengue virus 2 cytopathic effect; DENV2-infected cells, cytopathic effect rescue, plate reader; 350,000 compounds, 1.7% hits; CPE inhibition, % at 9.99 µM; in the data active = CPE inhibition above about 20%, passing the limit was not always enough; inconclusive = no clear call, values can overlap the other calls; tested in BHK-21 cells;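 note: 0% = median of neutral control wells and 100% = median of positive control wells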
The depositor's hits bear a star; ? = inconclusive; · = no result shown; ! = a repeat was not active.

SMILES	SIRT5 block	S100A4 MyoIIA	PGC1a acetyl inh	C2C12 statin	DENV2 CPE
CN1CCN(C(=O)C[C@@H]2C[C@H]3c4cc(NS(C)(=O)=O)ccc4O[C@H]3[C@H](CO)O2)CC1	1	15	6	7	4
C[C@H](CO)N1C[C@H](C)[C@H](CN(C)C(=O)Nc2ccc(F)cc2)Oc2ccc(NS(=O)(=O)c3cn(C)cn3)cc2C1=O	·	·	-17	-7	·
COCC(=O)N(C)C[C@H]1Oc2cc(C#CCN(C)C)ccc2S(=O)(=O)N([C@@H](C)CO)C[C@H]1C	-3	112*	1	2	2
CCNC(=O)C[C@@H]1CC[C@H]2[C@H](COc3ccc(NC(=O)c4ccc5c(c4)OCO5)cc3C(=O)N2C)O1	0	8	5	-6	-3
O=C(NCc1ccc(F)cc1)[C@@H]1C[C@@H]2C(=O)N3CCC[C@H]3C(=O)N2[C@@H]1c1ccc(O)cc1	-2	-10	·	·	-6
CCCNC(=O)N1[C@H](C#N)[C@H](c2ccccc2-c2ccc(C)cc2)[C@@H]1CO	1	-4	-18	·	2
C[C@@H]1CCCCO[C@@H](CN(C)C(=O)Nc2ccc(F)cc2)[C@@H](C)CN([C@H](C)CO)C(=O)c2cc(NS(=O)(=O)c3cccs3)ccc2O1	9	-2	-6	7	-3
C[C@@H]1CN([C@@H](C)CO)C(=O)c2cc(NS(=O)(=O)c3ccc(Cl)cc3)ccc2O[C@H]1CN(C)Cc1ccc(C(=O)Nc2ccccc2N)cc1	3	-1	2	36	-5
O=C(C1=C[C@@H](c2coc3ccccc3c2=O)C[C@@H](OCCCCO)O1)N1CCCCCCC1	-2	-21	-16	·	-1
CCOC(=O)[C@]12CCCC=C1N(CCC1=CCCCC1)C(=O)[C@H](CC(=O)NCc1ccc(OC)c(OC)c1)C2	2	0	·	·	38*
Cn1nnnc1SCCOc1ccc(C#N)cc1	·	·	2	116*	·
O=C(NC1CCCCC1)N1C[C@@H]2N[C@H](C1)C2c1ccc(-c2cccc(F)c2)cc1 (some centres undefined)	4	3	-8	·	4
COCCn1c(CCc2ccccc2)n[nH]c1=S	-3	-11	-3	·	-1
O=S(=O)(c1ccc(F)cc1)N1CCCCN2[C@@H](CO)[C@H](c3ccc(C#CC4CCCC4)cc3)[C@@H]2C1	27*	0	-18	·	-4
CN1C(=O)c2cc(NS(=O)(=O)c3ccc(Cl)cc3)ccc2OC[C@@H]2O[C@@H](CC(=O)O)CC[C@@H]21	1	-2	0	-28	5
COC(=O)C[C@@H]1C=C[C@@H](NS(=O)(=O)c2ccc(OC)cc2)[C@@H](CO)O1	2	-9	4	9	23*!
O=C(O)c1ccc(NC2=C/C(=N/S(=O)(=O)c3ccccc3)c3ccccc3C2=O)cc1	41*	-4	4	·	2
CCCNC(=O)N1C[C@@H](C)[C@H](OC)CN(C)C(=O)c2ccc(NC(=O)C3CCC3)cc2OC[C@H]1C	1	4	0	·	40*
CCCC(=O)Nc1ccc2c(c1)OC[C@H](C)N(CCC(F)(F)F)C[C@H](C)[C@@H](OC)CN(C)C2=O	0	131*	3	·	31*
COC(=O)c1cc(-c2ccccc2)n[nH]1	·	·	-13	6	·
CC(O)(c1cccc(F)c1)c1nc(/C=C/c2ccccc2)cs1 (centres undefined)	·	-1	-6	-3	22*
CN1C(=O)c2cc(NC(=O)C3CCC3)ccc2OC[C@@H]2O[C@H](CC(=O)NCc3ccccc3F)CC[C@H]21	3	7	·	·	4
Cc1cc(F)cc(-c2cc(C(=O)NCC3CCCCC3)[nH]n2)c1	0	0	10	-7	27*
C[C@@H]1CCCCO[C@@H](CN(C)C(=O)CCC(F)(F)F)[C@H](C)CN([C@H](C)CO)C(=O)c2cc(N(C)C)ccc2O1	·	·	6	-22	·
Cc1ccc(-c2nnc(CSc3nnc(COc4cccc5ccccc45)n3-c3ccccc3)o2)cc1	·	·	-6	136*	·
SMILES	SIRT5 block	S100A4 MyoIIA	PGC1a acetyl inh	C2C12 statin	DENV2 CPE
Cc1noc(C)c1NC(=O)Nc1ccc2c(c1)C(=O)N([C@H](C)CO)C[C@H](C)[C@@H](CN(C)C(=O)Nc1ccc(C(F)(F)F)cc1)OCCCC[C@H](C)O2	21*	39	-4	-5	-16
Cn1nnc(NC(=S)NC(=O)c2cccs2)n1	-5	18	-3	-9	2
C[C@H](CO)N1C[C@H](C)[C@@H](CN(C)S(=O)(=O)c2ccc(F)cc2)Oc2ccc(NC(=O)Cc3cn(C)c4ccccc34)cc2CC1=O	5	-79	8	102*	-6
[O-][n+]1onc2c1CCc1nnccc1-2	·	·	4	84*	·
C[C@@H]1CN([C@@H](C)CO)C(=O)c2cc(C#CCN(C)C)cnc2O[C@@H]1CN(C)Cc1ccc(C(=O)O)cc1	-2	4	2	-6	-2
CC(=O)N(C)C[C@@H]1Oc2cc(C#Cc3ccccc3)ccc2S(=O)(=O)N([C@@H](C)CO)C[C@H]1C	4	-1	3	1	-4
C[C@H](O)C#Cc1ccc([C@@H]2[C@H]3CN(C(=O)c4cccc(F)c4)CCCCN3[C@H]2CO)cc1	4	-4	-3	0	-1
CC(C)(C)OC(=O)N(CCc1ccccc1)Cc1ccccc1OCc1cccc(NC(=O)C2CCCC2)c1	29*	-3	·	-14	-14
Cc1cc(C)n2c(SCc3c(C)noc3C)nnc2n1	·	·	1	93*	·
O=C(O)c1ccc(CSc2nc3ccc(NC(=O)c4ccccc4C(=O)O)cc3s2)cc1	17*	1	9	8	2
CCC(=O)N(C)C[C@@H]1Oc2ncc(C#CCc3ccccc3)cc2C(=O)N([C@H](C)CO)C[C@@H]1C	-2	-2	101*	8	0
CCC(C)CN1C(=O)CSCC1(C)C(=O)Nc1ccc2c(c1)OCCO2 (centres undefined)	2	-1	·	·	31*
CC1C(=O)N(Cc2cn(Cc3ccco3)nn2)CCS(=O)(=O)N1Cc1ccc(-c2ccccc2C(F)(F)F)cc1 (centres undefined)	-1	-1	-15	-5	65*
COCC(=O)N(C)C[C@@H]1[C@@H](c2ccccc2)[C@H](CO)N1C(=O)Cc1cccnc1	1	42	0	2	-7
COc1cc(OC)cc(C(=O)NC(=S)Nc2ccc3c4c(cccc24)CC3)c1	·	·	1	·	·
O=c1c2ccccc2ncn1Cc1nc2ccccc2s1	·	·	7	114*	·
CCN(C[C@H]1N[C@@](CC)(C(=O)OC)[C@H]2C(=O)N(C)C(=O)[C@@H]12)S(=O)(=O)c1ccc(C(C)(C)C)cc1	-1	-2	-2	-9	4
N#C[C@@H]1[C@H](c2ccccc2-c2ccc(F)cc2)[C@@H](CO)N1C(=O)Cc1ccccc1	6	6	-6	·	-14
N#Cc1cccc(-c2ccc3c(c2)[C@@H]2[C@@H](CCN2C(=O)c2ccncc2)[C@@H](CO)N3)c1	10	98*	17	-40	-22
Cc1cccc(S(=O)(=O)N2C[C@@H](O)COC[C@@H]3O[C@H](CC(=O)NCc4ccncn4)CC[C@H]32)c1	2	-29	10	-4	1
C[C@@H]1CN([C@H](C)CO)C(=O)c2cc(-c3cccc(F)c3)cnc2O[C@H]1CN(C)Cc1cncnc1	-4	0	-8	·	-2
COc1ccc2c3c(n(C)c2c1)[C@H](CO)N(C(=O)c1cccc(F)c1)CC31CN(C(=O)c2cccc(F)c2)C1	-1	2	-6	·	46*
C[C@H](CO)N1C[C@H](C)[C@@H](CN(C)Cc2ccccc2)Oc2ncc(C#Cc3cccnc3)cc2C1=O	3	-3	9	1	-11
C[C@@H]1CN([C@H](C)CO)C(=O)c2cccc(NC(=O)CCCCCC(=O)Nc3ccccc3N)c2O[C@H]1CN(C)Cc1ccc(Cl)c(Cl)c1	15*	4	-7	·	3

Compound activity: PubChem, Broad Institute
